Screening results: PubChem, The Scripps Research Institute Molecular Screening Center
ABHD4 inh: ABHD4 (mouse) inhibition, primary FP screen; Q8VD66; purified mABHD4, FP-Rh probe fluorescence polarization; inhibition, % at 8.92 µM; actives 0.54% (n = 370,000); AID 720543;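 active = inhibition exceeding the mean over every tested compound plus 3 SD, cut at about 30% in these data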;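 also: 0% = plate median of compound wells and 100% = S159A mutant with DMSO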
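Doses – 8.92 µM, single dose · Material – wild-type mouse ABHD4 protein · Replication – single well per compound (singlicate) · Measure – percent inhibition of probe binding, normalized to plate controls · Schedule – 45 min compound pre-incubation plus 60 min probe step, 25 °C · Detection – fluorescence polarization with parallel and perpendicular emission, 525/598 nm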
PRMT1 FP inh: blocks human protein arginine methyltransferase 1. actives 1.3% (n = 370,000). inhibition, % at 2.79 µM. recombinant PRMT1, activity-based probe fluorescence polarization;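 active = inhibition above about 21% made by adding two undisclosed values, limit read from the data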
HTRA1 inhibitor: blocks human HTRA1 serine peptidase; Q92743; recombinant HTRA1, FP-rhodamine activity-based probe, fluorescence polarization; inhibition, % at 5.96 µM; actives 0.5% (n = 340,000); in the data active = inhibition above about 36%;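 also: 0% = enzyme with DMSO and 100% = wells lacking enzyme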
Target sequence (Q92743 whole entry, looked up): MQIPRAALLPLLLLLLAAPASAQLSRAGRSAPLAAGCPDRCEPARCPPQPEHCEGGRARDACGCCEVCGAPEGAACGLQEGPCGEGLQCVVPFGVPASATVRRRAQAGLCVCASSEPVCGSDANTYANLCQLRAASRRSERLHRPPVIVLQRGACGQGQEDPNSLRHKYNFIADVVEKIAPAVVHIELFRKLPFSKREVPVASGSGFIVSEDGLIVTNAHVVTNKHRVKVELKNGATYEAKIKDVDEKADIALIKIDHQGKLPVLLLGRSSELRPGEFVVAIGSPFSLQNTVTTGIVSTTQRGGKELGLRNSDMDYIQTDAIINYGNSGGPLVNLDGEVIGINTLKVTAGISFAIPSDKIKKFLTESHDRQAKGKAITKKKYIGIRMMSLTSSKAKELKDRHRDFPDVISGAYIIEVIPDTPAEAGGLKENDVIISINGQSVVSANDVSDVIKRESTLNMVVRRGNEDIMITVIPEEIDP
rCAG binder: binds r(CAG) RNA repeats. inhibition, % at 3 µM. actives 1.3% (n = 370,000). r(CAG) RNA repeat, TO-PRO-1 dye displacement fluorescence;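 active = inhibition above the plate cutoff, the mean of all test compounds on that plate plus 3 SD, cut at about 35% in these data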;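 also: 0% = DMSO alone and 100% = 100 µM mitoxantrone as full dye displacement; higher means more dye released from RNA so lower well fluorescence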
TCR-CD3 inh: blocks the human TCR-CD3 interaction. TAMRA-labeled TCR probe fluorescence, biochemical. inhibition, % at 9.4 µM. actives 0.37% (n = 360,000); in the data active = inhibition above about 19%;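 also: recombinant mutant TCR 2C K166C tagged with TAMRA read by polarization; 0% = receptor in buffer alone and 100% = receptor with positive control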
SIAE inh: human SIAE inhibition, primary screen; inhibition, % at 9.66 µM; SIAE FP-Rh probe binding, fluorescence polarization; actives 0.69% (n = 370,000); Q9HAT2;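 active = inhibition above a cutoff: mean of compounds within the control limits plus 3 SD of those, cut at about 17% in these data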;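 also: 0% = plate median of compound wells and 100% = probe without SIAE protein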
HTRA1 inh conf: confirmation of human HTRA1 inhibitors; actives 66% (n = 1,600); shares compounds with HTRA1 inhibitor; inhibition, % at 5.96 µM; recombinant HTRA1, FP-rhodamine activity-based probe, fluorescence polarization;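 active = mean inhibition over three repeats above a set limit taken from the earlier primary screen, cut at about 37% in these data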;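 also: 0% = HTRA1 with DMSO and 100% = wells lacking HTRA1; inhibitors block probe binding so polarization drops and inhibition rises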
* marks the source's active call; other numbers are inactive results; . = not tested or not shown. Sampled rows, rich in hits. Any-hit rate of the full collection: about 3.5%.

SMILES	ABHD4 inh	PRMT1 FP inh	HTRA1 inhibitor	rCAG binder	TCR-CD3 inh	SIAE inh	HTRA1 inh conf
O=C(O)CCc1ccc(-c2ccccc2)n1-c1ccc(C(=O)O)cc1	.	.	0.3	.	.	.	.
Nn1cnnc1N/N=C/c1cc(Br)cc(Br)c1O	12.5	3.1	52.8*	11.7	5.2	-1.0	51.1*
Cc1ccc2cc(C3C(C#N)=C(N)Oc4c3ccc3cccnc43)c(=O)[nH]c2c1 (stereo not drawn)	.	.	79.0*	.	.	.	57.9*
COC(=O)[C@H](CC(C)C)N1Cc2nnn(CC3CCCCC3)c2-c2cc(F)ccc2S1(=O)=O	0.6	0.2	.	3.8	.	-2.0	.
COc1ccc2nc(N=NC3=C(O)CC(C)(C)CC3=O)sc2c1	26.5	-2.8	52.9*	6.9	4.9	-3.5	58.3*
COC(=O)[C@H](C)N(Cc1cn(Cc2ccccc2)nn1)S(=O)(=O)c1ccccc1Br	-3.6	-3.1	.	0.6	.	-1.5	.
Nc1c(Cl)ncnc1N/N=C/c1ccc2ccccc2n1	27.3	3.4	79.4*	5.9	4.0	5.2	72.0*
Cc1ccc(NC(=S)N/N=C/c2ccc([N+](=O)[O-])s2)cc1	3.3	0.0	59.1*	28.3	-8.9	7.7	59.2*
[O-][n+]1cccc2c(Br)cc(Br)c(O)c21	16.9	-0.1	71.5*	6.9	4.9	0.0	40.6*
O=C(NCc1ccccc1)N1CCC(c2nc3ccc(Cl)cc3[nH]2)CC1	1.2	-4.5	.	3.4	.	-2.0	.
CN1C(=O)CC(Nc2cccc3cccc(N)c23)C1=O (stereo not drawn)	.	.	38.6*	.	.	.	6.6
C#CCNC(=O)C[C@H]1C[C@@]2(C(=O)OC)C(=C[C@H](COCc3ccccc3)O[C@@H]2C)N(Cc2ccc(Cl)cc2Cl)C1=O	-8.6	2.4	.	7.3	.	-1.2	.
C[C@@H]1COc2cc(Br)ccc2S(=O)(=O)N1Cc1cn(CC2CCCCC2)nn1	5.5	1.5	.	2.8	.	1.0	.
c1coc(-c2nc3ccccc3nc2-c2ccco2)c1	61.7*	42.2*	51.7*	52.3*	34.1*	25.4*	10.0
CCCNC(=O)C[C@H]1CC[C@H]2[C@@H](COc3ccc(NC(=O)c4cncs4)cc3C(=O)N2C)O1	18.3	3.0	.	0.4	.	2.3	.
O=C(NCCc1ccccc1)c1ccc2nc(-c3ccco3)c(-c3ccco3)nc2c1	.	.	47.2*	.	.	.	10.1
COc1cccc2nc3cc(C)c(C)cc3nc12	28.1	7.0	47.9*	26.5	7.1	10.6	5.9
CCn1c(SCC(=O)c2ccc(O)c(O)c2)nnc1-c1ccc(C)cc1	32.2*	8.4	48.8*	21.0	1.6	11.4	76.5*
O=C1c2ccccc2-c2onc3ccc(Oc4ccccc4)c1c23	-31.5	10.5	39.3*	-7.4	-34.1	-6.5	22.3
COc1ccc(S(=O)(=O)N2CCN(C(=O)CSc3nc4ccccc4nc3N3CCCCC3)CC2)cc1	3.3	-3.2	.	9.2	.	3.4	.
CCOCCCNc1nc(=S)[nH]c2cc(OC)c(OC)cc12	11.6	2.0	-0.5	-3.7	8.2	3.9	.
COc1c(O)c(O)c2oc(-c3ccccc3)cc(=O)c2c1OC	8.4	12.2	46.0*	9.5	-1.6	1.1	60.5*
N=C1CCC(=N)c2c1c(O)c1ccccc1c2O	.	.	88.3*	.	.	.	110.0*
CN(C)[C@H]1CCN(c2cccc3c2S(=O)(=O)N(C2CC2)CCCO3)C1	3.6	-0.2	.	2.6	.	-0.5	.
Cc1ccc(S(=O)(=O)N2C(c3cccc(Cl)c3)CC=C(C(=O)O)C2c2cccc(Cl)c2)cc1 (stereo not drawn)	17.3	-0.7	.	4.2	3.8	-4.2	.
SMILES	ABHD4 inh	PRMT1 FP inh	HTRA1 inhibitor	rCAG binder	TCR-CD3 inh	SIAE inh	HTRA1 inh conf
C[C@H](CO)N1C[C@H](C)[C@@H](CN(C)S(=O)(=O)c2cccs2)Oc2ccc(NC(=O)Nc3ccc4c(c3)OCO4)cc2C1=O	-1.4	1.9	10.5	10.5	-4.0	13.8	.
CCN(Cc1ccccc1)C(=O)C1C2C=CC3(CN(Cc4ccccc4)C(=O)C13)O2 (stereo not drawn)	-0.3	-2.5	.	-0.2	.	0.2	.
COc1ccc(/C(O)=C2\C(=O)C(=O)N(Cc3ccco3)C2c2cc(OC)ccc2OC)cc1 (stereo not drawn)	3.7	0.8	-8.3	8.1	1.6	2.9	.
O=C1CCC[C@H]2Cc3nc4cc5c(cc4cc3C[C@]23CCCN13)OCO5	-4.0	1.8	.	.	.	0.1	.
Cc1cccc(N2CCN(c3ccc(NC(=O)/C=C(/C(=O)O)c4ccccc4)cc3)CC2)c1	23.8	0.9	49.4*	7.7	4.6	7.8	41.1*
C=CCN(Cc1ccccc1)C(C#CC(=C)C)Cc1ccccc1 (stereo not drawn)	-1.8	-2.1	.	0.5	.	5.0	.
